Numbered stars: 1 amine (or outer) side, 2 acyl side, 3 side chain; on linkers, the order of the positions; unused ones are H or OH. Square brackets hold non-standard residues; d marks the D form. Peptide text beside a SMILES is read from it. X1 = CC(Cc1ccccc1)C(N[*:1])C(=O)[*:2]; X2 = CC(C)C(N[*:1])C(C)C(=O)[*:2]; dNMeV = CN[C@@H](C(=O)O)C(C)C; dHiv = CC(C)[C@@H](O)C(=O)O; Lac = C[C@H](O)C(=O)O
Assays:
HeLa = assay: Cytotoxicity against human HeLa cells after 48 hrs by MTT assay; format: functional, cell-based
Summary of the method: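 HeLa cervical carcinoma cells grown in DMEM with 10% FBS at 37 °C and 5% CO2. Cells seeded at 3,000 per well and dosed at varying concentrations 24 h later. Paclitaxel positive control and DMSO solvent control. Incubated 48 h more before MTT measurement of viability. IC50 fitted from duplicate experiments.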

HT-29 = assay: Cytotoxicity against human HT-29 cells after 48 hrs by MTT assay; format: functional, cell-based; details: HT-29, 48 h
Summary of the method: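 HT29 colorectal adenocarcinoma cells grown in DMEM with 10% FBS at 37 °C and 5% CO2. Cells seeded at 12,500 per well and treated with a range of concentrations 24 h after seeding. Paclitaxel positive control and DMSO solvent control. 48 h exposure, then MTT read-out. IC50 fitted from duplicate experiments.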

Row | Structure (SMILES) | IC50 (HeLa) [µM] | IC50 (HT-29) [µM]
1 | C#CCCC[C@H]1OC(=O)[C@H](C(C)C)N(C)C(=O)[C@@H]2CCCN2C(=O)[C@H](Cc2ccccc2)OC(=O)[C@H](C(C)C)N(C)C(=O)[C@H](C(C)C)NC(=O)[C@H]1C [VERAGUAMIDE F] | 49 | 
2 | CC(=O)O[C@H]1C(=O)[C@@]2(C)[C@H]([C@H](OC(=O)c3ccccc3)[C@]3(O)C[C@H](OC(=O)[C@H](O)[C@@H](NC(=O)c4ccccc4)c4ccccc4)C(C)=C1C3(C)C)[C@]1(OC(C)=O)CO[C@@H]1C[C@@H]2O [PACLITAXEL] | 0.0026 | 0.003
3 | C#CCCC[C@H]1OC(=O)[C@H](C(C)C)N(C)C(=O)[C@@H]2CCCN2C(=O)[C@H]([C@@H](C)CC)OC(=O)[C@H](C(C)C)N(C)C(=O)[C@H](C(C)C)NC(=O)[C@H]1C [VERAGUAMIDE C] | 6.1 | 
4 | CC(C)C1NC(=O)[C@@H]2CCCN2C(=O)C(C(C)Cc2ccccc2)NC(=O)[C@@H]2CCCN2C(=O)[C@@H](C(C)C)N(C)C(=O)[C@@H](C(C)C)OC(=O)[C@@H]2CCCN2C(=O)[C@H](C)OC(=O)C1C (stereo partly specified) [DOLASTATIN 16] (cyclo([Lac]P[dHiv][dNMeV]P[X1]P[X2])) | 58 | 78
